This note sets out measurements from ChEMBL document CHEMBL1649483, “Molecular analysis of the gyrA and gyrB quinolone resistance-determining regions of fluoroquinolone-resistant Clostridium difficile mutants selected in vitro” (2009).

Holding throughout (type): functional
The subject of experiment [1] is Clostridioides difficile. The experiment in a line: Antimicrobial activity against Clostridium difficile C253a selected after 2 ug/ml of moxifloxacin by Etest method.
Experiment [2] relates to Clostridioides difficile. The experiment in a line: Antimicrobial activity against Clostridium difficile C253g harboring GyrA Ala118Ser mutant gene selected after 8 ug/ml of moxifloxacin by Etest method.
The test system of experiment [3] is Clostridioides difficile. Kind of experiment: Antimicrobial activity against Clostridium difficile 630f selected after 4 ug/ml of moxifloxacin by Etest method. The gist of the method: (§1)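 Stable in vitro-selected mutant tested for gatifloxacin susceptibility by Etest, per the manufacturer's instructions, with an 8 μg/ml breakpoint. For selection, the parent was grown in antibiotic-free brain heart infusion (BHI) for 24 h at 35°C under anaerobic conditions. […] Later steps used double the MIC. Stability was confirmed by three subcultures.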

Experiment [4] concerns Clostridioides difficile. The experiment in a line: Antimicrobial activity against Clostridium difficile CD5 2-g harboring GyrA Ala118Ser, Thr82Ala and GyrB Ser416Ala mutant genes selected after 8 ug/ml of moxifloxacin by Etest method.
Experiment [5] deals with Clostridioides difficile. The experiment in a line: Antimicrobial activity against Clostridium difficile C253c selected after 2 ug/ml of moxifloxacin by Etest method.
For experiment [6], the system named is Clostridioides difficile. Kind of experiment: Antimicrobial activity against Clostridium difficile BI2B selected after 4 ug/ml of levofloxacin by Etest method. In a few lines: as §1
Experiment [7] relates to Clostridioides difficile. The experiment in a line: Antimicrobial activity against Clostridium difficile CD5i harboring GyrA Ala118Ser, Thr82Ala and GyrB Ser416Ala mutant genes selected after 8 ug/ml of moxifloxacin by Etest method.
In experiment [8] the test system is Clostridioides difficile. Kind of experiment: Antimicrobial activity against Clostridium difficile A422A selected after 4 ug/ml of levofloxacin by Etest method. The gist of the method: as §1
Experiment [9] concerns Clostridioides difficile. Kind of experiment: Antimicrobial activity against Clostridium difficile A422g harboring GyrA Asp81Asn mutant gene selected after 8 ug/ml of moxifloxacin by Etest method. The gist of the method: as §1
Experiment [10] concerns Clostridioides difficile. Kind of experiment: Antimicrobial activity against Clostridium difficile CD25 expressing tcdA, tcdB gene and GyrB Ser416Ala mutant gene by Etest method.
Experiment [11] concerns Clostridioides difficile. Kind of experiment: Antimicrobial activity against Clostridium difficile C253A selected after 4 ug/ml of levofloxacin by Etest method. The gist of the method: as §1
For experiment [12], the system named is Clostridioides difficile. Kind of experiment: Antimicrobial activity against Clostridium difficile A422H harboring GyrA Thr82Ile and GyrB Leu451Phe mutant genes selected after 8 ug/ml of levofloxacin by Etest method. In a few lines:
as §1

In experiment [13] the test system is Clostridioides difficile. The experiment in a line: Antimicrobial activity against Clostridium difficile A422f selected after 4 ug/ml of moxifloxacin by Etest method. The gist of the method:
as §1

Experiment [14] deals with Clostridioides difficile. The experiment in a line: Antimicrobial activity against Clostridium difficile A422I harboring GyrA Thr82Ile and GyrB Leu451Phe mutant genes selected after 8 ug/ml of levofloxacin by Etest method. In a few lines:
as §1

Experiment [15] has as its system Clostridioides difficile. Kind of experiment: Antimicrobial activity against Clostridium difficile A422c selected after 2 ug/ml of moxifloxacin by Etest method. The gist of the method:
as §1

In experiment [16] the test system is Clostridioides difficile. Kind of experiment: Antimicrobial activity against Clostridium difficile BI2D harboring GyrB Glu466Lys mutant gene selected after 8 ug/ml of levofloxacin by Etest method. In a few lines: as §1
For experiment [17], the system named is Clostridioides difficile. Kind of experiment: Antimicrobial activity against Clostridium difficile CD5B harboring GyrB Ser416Ala mutant gene selected after 4 ug/ml of levofloxacin by Etest method.
For experiment [18], the system named is Clostridioides difficile. Kind of experiment: Antimicrobial activity against Clostridium difficile BI2e harboring GyrB Arg447Lys and Asp426Asn mutant gene selected after 32 ug/ml of moxifloxacin by Etest method. The gist of the method:
as §1

The test system of experiment [19] is Clostridioides difficile. The experiment in a line: Antimicrobial activity against Clostridium difficile BI2A selected after 4 ug/ml of levofloxacin by Etest method. In a few lines: as §1
For experiment [20], the system named is Clostridioides difficile. The experiment in a line: Antimicrobial activity against Clostridium difficile A422F harboring GyrB Leu451Phe mutant gene selected after 8 ug/ml of levofloxacin by Etest method. The gist of the method: as §1
In experiment [21] the test system is Clostridioides difficile. Kind of experiment: Antimicrobial activity against Clostridium difficile 630c selected after 2 ug/ml of moxifloxacin by agar dilution method. (In general: In agar dilution, organisms are placed on agar that contains the substance at set levels.)
Experiment [22] concerns Clostridioides difficile. Kind of experiment: Antimicrobial activity against Clostridium difficile A422B selected after 4 ug/ml of levofloxacin by agar dilution method.
For experiment [23], the system named is Clostridioides difficile. Kind of experiment: Antimicrobial activity against Clostridium difficile BI2D harboring GyrB Glu466Lys mutant gene selected after 8 ug/ml of levofloxacin by agar dilution method.
Experiment [24] has as its system Clostridioides difficile. Kind of experiment: Antimicrobial activity against Clostridium difficile A422E harboring GyrB Leu451Phe mutant gene selected after 8 ug/ml of levofloxacin by agar dilution method.
The test system of experiment [25] is Clostridioides difficile. The experiment in a line: Antimicrobial activity against Clostridium difficile BI2F harboring GyrB Glu466Lys mutant gene selected after 8 ug/ml of levofloxacin by agar dilution method.
For experiment [26], the system named is Clostridioides difficile. The experiment in a line: Antimicrobial activity against Clostridium difficile A422C selected after 4 ug/ml of levofloxacin by agar dilution method.
Experiment [27] has as its system Clostridioides difficile. The experiment in a line: Antimicrobial activity against Clostridium difficile CD5D harboring GyrB Ser416Ala mutant gene selected after 8 ug/ml of levofloxacin by agar dilution method.
Experiment [28] concerns Clostridioides difficile. The experiment in a line: Antimicrobial activity against Clostridium difficile A422h harboring GyrA Asp81Asn mutant gene selected after 8 ug/ml of moxifloxacin by agar dilution method.
Experiment [29] has as its system Clostridioides difficile. Kind of experiment: Antimicrobial activity against Clostridium difficile BI2B selected after 4 ug/ml of levofloxacin by agar dilution method.
The test system of experiment [30] is Clostridioides difficile. The experiment in a line: Antimicrobial activity against Clostridium difficile CD5B harboring GyrB Ser416Ala mutant gene selected after 4 ug/ml of levofloxacin by agar dilution method.
For experiment [31], the system named is Clostridioides difficile. Kind of experiment: Antimicrobial activity against Clostridium difficile A422D harboring GyrB Leu451Phe mutant gene selected after 8 ug/ml of levofloxacin by agar dilution method.
The subject of experiment [32] is Clostridioides difficile. The experiment in a line: Antimicrobial activity against Clostridium difficile C253a selected after 2 ug/ml of moxifloxacin by agar dilution method.
Experiment [33] relates to Clostridioides difficile. Kind of experiment: Antimicrobial activity against Clostridium difficile 630g harboring GyrB […] mutant gene selected after 8 ug/ml of moxifloxacin by agar dilution method.
Experiment [34] relates to Clostridioides difficile. The experiment in a line: Antimicrobial activity against Clostridium difficile CD5d harboring GyrB Ser416Ala mutant gene selected after 4 ug/ml of moxifloxacin by agar dilution method.
Experiment [35] has as its system Clostridioides difficile. Kind of experiment: Antimicrobial activity against Clostridium difficile CD5e harboring GyrB Ser416Ala mutant gene selected after 4 ug/ml of moxifloxacin by agar dilution method.
The subject of experiment [36] is Clostridioides difficile. Kind of experiment: Antimicrobial activity against Clostridium difficile C253i harboring GyrA Ala118Ser mutant gene selected after 8 ug/ml of moxifloxacin by agar dilution method.
Experiment [37] deals with Clostridioides difficile. The experiment in a line: Antimicrobial activity against Clostridium difficile BI2e harboring GyrB Arg447Lys and Asp426Asn mutant gene selected after 32 ug/ml of moxifloxacin by agar dilution method.
Experiment [38] relates to Clostridioides difficile. The experiment in a line: Antimicrobial activity against Clostridium difficile BI2 by agar dilution method.
In experiment [39] the test system is Clostridioides difficile. Kind of experiment: Antimicrobial activity against Clostridium difficile CD5i harboring GyrA Ala92Glu and GyrB Ser416Ala mutant genes selected after 8 ug/ml of moxifloxacin by agar dilution method.
Experiment [40] concerns Clostridioides difficile. The experiment in a line: Antimicrobial activity against Clostridium difficile CD5E harboring GyrB Ser416Ala mutant gene selected after 8 ug/ml of levofloxacin by agar dilution method.
Experiment [41] has as its system Clostridioides difficile. Kind of experiment: Antimicrobial activity against Clostridium difficile C253C selected after 4 ug/ml of levofloxacin by agar dilution method.
Experiment [42] relates to Clostridioides difficile. The experiment in a line: Antimicrobial activity against Clostridium difficile C253D selected after 8 ug/ml of levofloxacin by agar dilution method.

In brackets after ≈: the same amount, converted by molar mass. Bounds are passed on as bounds.

Turning to `COc1c(N2CCNC(C)C2)c(F)cc2c(=O)c(C(=O)O)cn(C3CC3)c12` (configuration not stated) [GATIFLOXACIN], the MIC (commonly the lowest concentration that inhibits growth of the organism) was 1 µg/mL in the experiment with Clostridioides difficile [1]; 8 µg/mL in the experiment with Clostridioides difficile [2]; 2 µg/mL in the experiment with Clostridioides difficile [3]; 16 µg/mL in the experiment with Clostridioides difficile [4]; 1 µg/mL in the experiment with Clostridioides difficile [5]; 2 µg/mL in the experiment with Clostridioides difficile [6]. Also, the minimum inhibitory concentration (MIC) was 16 µg/mL in the experiment on Clostridioides difficile [7]; 1 µg/mL with Clostridioides difficile [8]; at least 32 µg/mL in the experiment on Clostridioides difficile [9]; 0.5 µg/mL (≈ 1.33 µM) in the experiment with Clostridioides difficile [10]; 0.5 µg/mL in the experiment with Clostridioides difficile [11]; at least 32 µg/mL in the experiment with Clostridioides difficile [12]. Also, the MIC in the experiment on Clostridioides difficile [13] was 1.5 µg/mL; in the experiment with Clostridioides difficile [14] it was at least 32 µg/mL; in the experiment with Clostridioides difficile [15], 1.5 µg/mL; in the experiment with Clostridioides difficile [16] it was at least 32 µg/mL; in the experiment on Clostridioides difficile [17] it was 0.5 µg/mL; with Clostridioides difficile [18] it was 6 µg/mL. In addition, the MIC with Clostridioides difficile [19] and with Clostridioides difficile [20] was 2 µg/mL each time.

For `C[C@H]1COc2c(N3CCN(C)CC3)c(F)cc3c(=O)c(C(=O)O)cn1c23.C[C@H]1COc2c(N3CCN(C)CC3)c(F)cc3c(=O)c(C(=O)O)cn1c23.O` [LEVOFLOXACIN], the MIC with Clostridioides difficile [21] was found to be 4 µg/mL; in the experiment on Clostridioides difficile [22], 1 µg/mL; with Clostridioides difficile [23], 16 µg/mL; with Clostridioides difficile [24], 2 µg/mL; in the experiment with Clostridioides difficile [25] it was 16 µg/mL; in the experiment with Clostridioides difficile [26] it was 1 µg/mL. Besides, the minimum inhibitory concentration (MIC) with Clostridioides difficile [27] turned out to be 2 µg/mL; in the experiment on Clostridioides difficile [28], 64 µg/mL; with Clostridioides difficile [29] it was 1 µg/mL; in the experiment with Clostridioides difficile [30], 1 µg/mL; in the experiment on Clostridioides difficile [31], 2 µg/mL; in the experiment with Clostridioides difficile [32], 4 µg/mL. For the same compound, the MIC in the experiment on Clostridioides difficile [33] is 64 µg/mL; with Clostridioides difficile [34], 2 µg/mL; in the experiment on Clostridioides difficile [35], 2 µg/mL; in the experiment on Clostridioides difficile [36] it was 64 µg/mL; in the experiment with Clostridioides difficile [37], 64 µg/mL; in the experiment with Clostridioides difficile [38], 2 µg/mL. Moreover, the minimum inhibitory concentration (MIC) is 16 µg/mL in the experiment on Clostridioides difficile [39], 2 µg/mL in the experiment on Clostridioides difficile [40], 1 µg/mL in the experiment with Clostridioides difficile [41] and 2 µg/mL in the experiment on Clostridioides difficile [42].
